pIC50: −log10 of the molar value. Converted amounts (≈) assume the structure as drawn.
Assays:
[1] = Selective ratio of HC50 for human RBC to IC50 for human HeLa cells; assay type: toxicity; details: human red blood cells versus HeLa cells
Outline: (§1)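 Ratio of HC50 (RBC) to HeLa IC50 or to MIC against B. subtilis or E. coli; values measured in mg/mL and recalculated to μM, 2-fold dilution without curve fitting, accuracy within a factor of 2.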

[2] = system: Escherichia coli; test: Antimicrobial activity against Escherichia coli DSM 1103 after 22 hrs by resazurin dye based spectrophotometry; assay type: functional; details: DSM 1103, 22 h
Outline: (§2)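 2-fold broth microdilution in Mueller–Hinton medium; peptide stocks 1024 μg/mL in 50% ethanol. Exponential-phase cultures diluted to OD550 0.2, then 1:100 (B. subtilis) or 1:1000 (E. coli), giving 5 × 10^5 CFU/mL per well. Incubated 22 h, 37 °C, static; then resazurin (0.2 mg/mL solution) added for 2 h at 37 °C, read visually and spectrophotometrically. Tested in both photoforms.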

[3] = Therapeutic index, ratio of HC50 for human RBC to MIC for Bacillus subtilis DSM 347; assay type: toxicity; details: human red blood cells versus Bacillus subtilis DSM 347; outline: as §1
[4] = Therapeutic index, ratio of HC50 for human RBC to MIC for Escherichia coli DSM 1103; assay type: toxicity; details: human red blood cells versus Escherichia coli DSM 1103; outline: as §1
[5] = Hemolytic activity against human RBC assessed as hemolysis after 30 mins by colorimetric method; assay type: ADME, cell-based, Erythrocyte; details: human red blood cells (erythrocytes)
Outline: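 Human erythrocytes washed twice in isotonic 172 mM Tris-HCl, pH 7.6; peptides dissolved in DMSO, diluted in buffer, two independent 10-step 2-fold series from 256 or 192 μg/mL. HC50 extrapolated as 50% hemolysis concentration.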

[6] = system: Bacillus subtilis; test: Antimicrobial activity against Bacillus subtilis DSM 347 after 22 hrs by resazurin dye based spectrophotometry; assay type: functional; details: DSM 347, 22 h; outline: as §2
[7] = system: HeLa; test: Cytotoxicity against human HeLa cells assessed as reduction in cell viability after 24 hrs by MTT assay; assay type: functional, cell-based
Outline: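 HeLa cells seeded at about 5 × 10^4 cells/mL in DMEM with 10% FBS, 2 mM glutamine, gentamicin; 24 h adaptation (37 °C, 5% CO2), then 24 h peptide exposure. MTT 4 h, formazan in DMSO read at 570 nm. 2-fold series 256–0.5 (open) or 512–1 μg/mL (closed), four repetitions; IC50 extrapolated from killing curves. Closed form handled in dim light.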

Row | SMILES | MIC [2] | MIC [6] | selectivity ratio [1] | selectivity ratio [3] | selectivity ratio [4] | HC50 at 0.5 h [5] | pIC50 [7]
1 | Cc1sc2cc1C1=C(CCC1)c1cc(sc1C)C(=O)[C@H]1CCCN1C(=O)[C@H](CC(C)C)NC(=O)[C@H](CCCN)NC(=O)[C@H](C(C)C)NC(=O)[C@@H]1CCCN1C(=O)[C@@H](Cc1ccccc1)NC(=O)[C@H](CC(C)C)NC(=O)[C@H](CCCN)NC(=O)[C@H](CCCN)NC2=O | 25 µM (≈ 32.4 µg/mL) | 2 µM (≈ 2.59 µg/mL) | 2 | 6 | 0.5 | 12 µM | 5.22
2 | Cc1sc2cc1C1=C(CCC1)c1cc(sc1C)C(=O)[C@H]1CCCN1C(=O)[C@H](C(C)C)NC(=O)[C@H](CCCN)NC(=O)[C@H]([C@H](O)C(C)C)NC(=O)[C@@H]1CCCN1C(=O)[C@@H](Cc1ccccc1)NC(=O)[C@H](C(C)C)NC(=O)[C@H](CCCN)NC(=O)[C@H]([C@H](O)C(C)C)NC2=O | 98 µM (≈ 129 µg/mL) | 3 µM (≈ 3.94 µg/mL) | 2.6 | 53.3 | 1.6 | 160 µM | 4.21
3 | Cc1sc2cc1C1=C(CCC1)c1cc(sc1C)C(=O)[C@H]1CCCN1C(=O)[C@H](C(C)C)NC(=O)[C@H](CCCN)NC(=O)[C@H](C(C)C)NC(=O)[C@@H]1CCCN1C(=O)[C@@H](Cc1ccccc1)NC(=O)[C@H](C(C)C)NC(=O)[C@H](CCCN)NC(=O)[C@H](CC(=O)NC(C)C)NC2=O | 98 µM (≈ 128 µg/mL) | 3 µM (≈ 3.93 µg/mL) | 2.3 | 51 | 1.6 | 153 µM | 4.18

The next lines start with results.

Row | MIC [2] | MIC [6] | SMILES | selectivity ratio [1] | selectivity ratio [3] | selectivity ratio [4] | HC50 at 0.5 h [5] | pIC50 [7]
4 | 200 µM (≈ 257 µg/mL) | 25 µM (≈ 32.1 µg/mL) | CC(C)[C@@H]1NC(=O)C2=CC3=C4CCCC4=C4C=C(S[C@]4(C)[C@@]3(C)S2)C(=O)[C@H]2CCCN2C(=O)[C@H]([C@H](O)C(C)C)NC(=O)[C@H](CCCN)NC(=O)[C@H](C(C)C)NC(=O)[C@@H]2CCCN2C(=O)[C@@H](Cc2ccccc2)NC(=O)[C@H](C(C)C)NC(=O)[C@H](CCCN)NC1=O | 0.7 | 8 | 1 | 200 µM | 3.52
5 | 195 µM (≈ 256 µg/mL) | 12 µM (≈ 15.8 µg/mL) | CC(C)[C@@H]1NC(=O)[C@H](CCCN)NC(=O)[C@H]([C@H](O)C(C)C)NC(=O)C2=CC3=C4CCCC4=C4C=C(S[C@]4(C)[C@@]3(C)S2)C(=O)[C@H]2CCCN2C(=O)[C@H](C(C)C)NC(=O)[C@H](CCCN)NC(=O)[C@H]([C@H](O)C(C)C)NC(=O)[C@@H]2CCCN2C(=O)[C@@H](Cc2ccccc2)NC1=O | 0.5 | 13.3 | 0.8 | 160 µM | 3.53
6 | 92 µM (≈ 127 µg/mL) | 3 µM (≈ 4.14 µg/mL) | CC(C)[C@@H]1NC(=O)C2=CC3=C4CCCC4=C4C=C(S[C@]4(C)[C@@]3(C)S2)C(=O)[C@H]2CCCN2C(=O)[C@H](Cc2ccc(O)cc2)NC(=O)[C@H](CCCN)NC(=O)[C@H](C(C)C)NC(=O)[C@@H]2CCCN2C(=O)[C@@H](Cc2ccccc2)NC(=O)[C@H](Cc2ccc(O)cc2)NC(=O)[C@H](CCCN)NC1=O | 0.1 | 3.7 | 0.1 | 11 µM | 3.86
7 | 164 µM (≈ 257 µg/mL) | 21 µM (≈ 32.9 µg/mL) | CC(C)C[C@@H]1NC(=O)[C@H](CCCCN)NC(=O)[C@H](C(C)C)NC(=O)[C@@H]2CCCN2C(=O)[C@@H](Cc2ccccc2)NC(=O)[C@H](CC(C)C)NC(=O)[C@H](CCCCN)NC(=O)[C@H](C(C)C)NC(=O)[C@H](CCCCN)NC(=O)C2=CC3=C4CCCC4=C4C=C(S[C@]4(C)[C@@]3(C)S2)C(=O)[C@H]2CCCN2C(=O)[C@H](CCCCN)NC1=O | 0.8 | 3.1 | 0.4 | 65 µM | 4.09
8 | 96 µM (≈ 266 µg/mL) | 6 µM (≈ 16.6 µg/mL) | CC(C)[C@@H]1NC(=O)[C@H](CCCN)NC(=O)[C@H]([C@H](O)C(C)C)NC(=O)C2=CC3=C4CCCC4=C4C=C(S[C@]4(C)[C@@]3(C)S2)C(=O)[C@H]2CCCN2C(=O)[C@H](C(C)C)NC(=O)[C@H](CCCN)NC(=O)[C@H](C(C)C)NC(=O)[C@H](CCCn2cc(COCc3cn(CCC[C@H]4C(=O)N[C@@H](C(C)C)C(=O)N[C@@H](CCCN)C(=O)N[C@@H](C(C)C)C(=O)N5CCC[C@@H]5C(=O)C5=CC6=C7CCCC7=C7C(=CS[C@]7(C)[C@@]6(C)S5)C(=O)N[C@@H]([C@H](O)C(C)C)C(=O)N[C@@H](CCCN)C(=O)N[C@@H](C(C)C)C(=O)N[C@H](Cc5ccccc5)C(=O)N4C)nn3)nn2)N(C)C(=O)[C@@H](Cc2ccccc2)NC1=O | 0.2 | 1.7 | 0.1 | 10 µM | 4.32
